From PubChem BioAssay
A selection: hits, their analogues and other compounds. The true share with any hit is near 2.8%.
ARFGAP1 inhibitor = inhibitors of rat ARFGAP1 | inhibition, % at 16.5 µM | hit rate 0.26% among 360,000 | Arfgap1-stimulated ARF1 GTP hydrolysis, GDP FP detection | Q62848 | AID 651572;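 active = inhibition above a per-plate limit, mean inhibition of low control wells plus 3 SD, cut at about 25% in these data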;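 note: 0% = DMSO wells with enzyme and 100% = wells lacking Arfgap1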
Target sequence (Q62848 1-136 limits assumed): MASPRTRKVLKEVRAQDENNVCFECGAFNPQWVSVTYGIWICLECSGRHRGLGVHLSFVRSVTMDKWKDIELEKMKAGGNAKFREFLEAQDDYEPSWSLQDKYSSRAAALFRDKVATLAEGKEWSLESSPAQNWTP
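Assay system: Rat Arfgap1 GAP domain (His6, aa 1-136), purified enzyme | Buffer or medium: HEPES 25 mM pH 7.5, NaCl 150 mM, MgCl2, DTT | Schedule: GTP hydrolysis reaction 2 h at 25 °C | Signal: FP of antibody-bound GDP Alexa 633 tracer, ex 620/em 688 nm | Measure: Percent inhibition of Arfgap1-stimulated GTP hydrolysis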
ASAP1 GAP inh = inhibitors of human ASAP1 ArfGAP activity | ASAP1-stimulated ARF1 GTP hydrolysis, GDP FP detection | inhibition, % at 16.5 µM | hit rate 0.19% among 360,000 | AID 624377; in the data active = inhibition above about 25%;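 note: 0% = vehicle with enzyme and substrate and 100% = no enzyme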
pPAFAH inh = inhibitors of human plasma PAF acetylhydrolase (pPAFAH); AID 463082; hit rate 1.5% among 330,000; recombinant pPAFAH, FP-rhodamine probe fluorescence polarization; inhibition, % at 3.39 µM; Q13093;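 active = inhibition above the mean inhibition across the screen plus 3 SD, cut at about 25% in these data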;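 note: inhibitors block binding of the rhodamine activity-based probe so polarization drops; 0% = enzyme with DMSO and 100% = wells lacking pPAFAH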
PAFAH1B2 inh = blocks human PAF acetylhydrolase 1b catalytic subunit 2 | P68402 | inhibition, % at 3.39 µM | recombinant PAFAH1B2, FP-rhodamine activity probe, fluorescence polarization | AID 492953 | hit rate 1.2% among 340,000;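 active = inhibition above the mean of all tested compounds plus 3 SD, cut at about 24% in these data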;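 note: 0% = enzyme with DMSO and 100% = wells lacking PAFAH1B2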
Target sequence (P68402 whole entry, looked up): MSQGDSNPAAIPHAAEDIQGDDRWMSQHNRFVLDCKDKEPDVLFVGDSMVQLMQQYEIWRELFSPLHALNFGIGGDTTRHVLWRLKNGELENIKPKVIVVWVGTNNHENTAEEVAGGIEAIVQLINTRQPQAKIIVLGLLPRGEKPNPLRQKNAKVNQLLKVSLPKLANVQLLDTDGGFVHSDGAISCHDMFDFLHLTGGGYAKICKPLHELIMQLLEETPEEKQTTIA
PAFAH2 FP inh = inhibitors of human PAFAH2. Q99487. recombinant PAFAH2, FP-rhodamine activity probe, fluorescence polarization. inhibition, % at 3.39 µM. hit rate 0.99% among 340,000;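 active = inhibition above the mean over all tested compounds plus 3 SD, cut at about 30% in these data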;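 note: inhibitors block probe labeling of enzyme so polarization drops; 0% = enzyme with DMSO and 100% = wells lacking PAFAH2 protein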
PAFAH1B3 FP inh = blocks human PAF acetylhydrolase 1B catalytic subunit 3 | AID 492972 | inhibition, % at 3.39 µM | recombinant PAFAH1B3, FP-rhodamine probe, fluorescence polarization | Q15102 | hit rate 0.28% among 340,000;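 active = inhibition above the screen-wide average of all tested compounds plus 3 SD, cut at about 25% in these data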;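 note: 0% = enzyme with DMSO only and 100% = wells lacking PAFAH1B3 protein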
Target sequence (Q15102 whole entry, looked up): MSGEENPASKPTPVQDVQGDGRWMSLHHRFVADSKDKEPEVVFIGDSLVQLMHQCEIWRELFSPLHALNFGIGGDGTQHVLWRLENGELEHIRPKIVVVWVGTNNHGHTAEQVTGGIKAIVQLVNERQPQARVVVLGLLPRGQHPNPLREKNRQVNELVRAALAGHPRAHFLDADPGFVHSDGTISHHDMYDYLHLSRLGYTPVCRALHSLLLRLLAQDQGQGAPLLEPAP
Numbers without * were called inactive; / = not tested or not shown.

SMILES	ARFGAP1 inhibitor	ASAP1 GAP inh	pPAFAH inh	PAFAH1B2 inh	PAFAH2 FP inh	PAFAH1B3 FP inh
CCN(CC)S(=O)(=O)c1ccc(N/N=C/c2ccccc2OCC(=O)O)c([N+](=O)[O-])c1	8.2	1.0	30.2*	8.6	9.1	3.0
CSC(=O)NC12CC3CC(CC(C)(C3)C1)C2	-13.0	-10.6	-3.4	28.1*	1.9	-4.3
COc1ccc(N2C(=O)C3C(C2=O)C3(c2ccccc2)c2ccccc2)cc1 (stereo unspecified)	3.5	5.6	-2.2	2.8	-3.8	3.8
Cn1c(SCc2ccc(Br)cc2)nnc1-c1cccs1	4.2	14.4	1.6	24.4*	0.3	-0.8
O=C1C(=O)c2cccnc2-c2ncccc21	-19.1	1.3	/	/	/	/
COC(=O)c1cnc(NC(=O)C2(C)CCCN(C(C)=O)C2)s1 (stereo unspecified)	0.2	4.7	/	/	/	/
COc1ccc(C(=O)N2CCCCC2)cc1S(=O)(=O)Nc1ccccc1	2.0	14.8	33.4*	0.9	1.7	9.3
CCCC(=O)N1CCCC1(C)C(=O)NCc1c(F)ccc(C)c1F (stereo unspecified)	-8.4	-0.9	/	/	/	/
COc1ccc2c(c1)c(CC(=O)OCC(N)=O)c(C)n2C(=O)c1ccc(Cl)cc1	9.4	-7.6	24.7*	1.7	-9.5	4.9
c1coc(CSSCc2ccco2)c1	-14.1	-12.1	5.7	17.1	49.8*	29.6*
Cn1c(=O)oc2cc(S(=O)(=O)Nc3ccc(F)cc3)ccc21	2.1	-9.3	25.7*	1.2	1.0	-5.5
Cc1cccc(NS(=O)(=O)c2cc(C(=O)NCCC3=CCCCC3)ccc2Cl)c1	5.6	5.4	12.2	25.2*	1.6	-3.0
CCCCNS(=O)(=O)c1cc2c3c(c1)CCN3C(=O)CC2	7.8	-8.9	-0.8	-0.6	0.6	-5.5
Cc1oc2cc(Br)c(O)c(Br)c2c1-c1ccccc1	/	/	17.3	16.1	71.9*	-3.6
Oc1ccc(Nc2nc3ccccc3nc2Nc2ccc(O)cc2)cc1	/	/	11.3	26.7*	-35.2	39.5*
O=C1C(=O)C(c2ccccc2)C(=O)C1c1ccccc1 (stereo unspecified)	1.4	-3.6	/	32.2*	7.2	9.7
O=C(C[C@@H]1C/C=C\C[C@@H](Cc2ccc(F)cc2)C(=O)OC[C@H]2CCCN2C1=O)N[C@H](CO)Cc1ccccc1	0.2	0.3	-1.4	30.8*	0.8	6.5
CCOc1ccc(NS(=O)(=O)c2ccc(C(=O)N3CCCC3)cc2)cc1	2.5	-6.5	25.2*	1.4	-4.5	3.7
COc1cc(/C=C2/C(=O)c3cccc([N+](=O)[O-])c3C2=O)c(Br)cc1O	-9.2	1.0	32.0*	16.5	39.6*	40.4*
Cc1cccc(N2CCN(C(=O)n3ccnc3)CC2)c1C	13.2	0.2	33.2*	-1.4	7.4	14.2
O=C(CCN1CCCO1)NC1CCCc2c1cnn2-c1ccccc1F (stereo unspecified)	-7.2	-11.3	3.2	1.8	-3.2	3.9
NC(=S)n1[nH]c(-c2ccc([N+](=O)[O-])cc2)c(N=Nc2ccccc2[N+](=O)[O-])c1=O	0.8	-0.1	/	9.0	16.6	12.2
CCOc1ccc(NC(=O)c2cc3n(n2)C(C(F)(F)F)CC(c2ccco2)N3)cc1 (stereo unspecified)	-3.4	-11.5	32.9*	-2.4	4.3	1.0
O=C(/C=C/c1ccc(F)cc1)Nc1cc(S(=O)(=O)N2CCOCC2)ccc1N1CCCC1	7.7	-8.4	2.4	-3.5	-3.2	-2.3
COc1ccc2oc(C(=O)OCC(=O)Nc3ccc(NC(C)=O)cc3)c(C)c2c1	10.4	-2.0	-11.2	-12.5	-37.4	-30.4
SMILES	ARFGAP1 inhibitor	ASAP1 GAP inh	pPAFAH inh	PAFAH1B2 inh	PAFAH2 FP inh	PAFAH1B3 FP inh
CC1CCCN(C(=O)C2CC(=O)N(c3ccc(Cl)cc3)C2)C1 (stereo unspecified)	-6.0	2.1	-9.9	1.0	5.0	7.0
CC(=O)Oc1cc2c3c(c1)/C(=C1/SC(=S)NC1=O)C(=O)N3C(C)(C)C=C2C	7.0	7.4	30.1*	48.1*	37.2*	15.8
Cc1ccc(C)c(S(=O)(=O)Nc2cc(SCC(=O)O)c(O)c3ccccc23)c1	/	/	12.4	72.3*	34.1*	51.0*
CC1(OC(=O)c2ccc(Cl)nc2)C(=O)C=C2C=C(c3ccc(C#N)cc3)OC=C2C1=O (stereo unspecified)	/	/	41.6*	/	/	/
O=C(Nc1cc([N+](=O)[O-])ccc1O)c1cccc(C(=O)Nc2cc([N+](=O)[O-])ccc2O)c1	21.2	-9.5	15.1	14.9	33.4*	33.9*
Nc1nc(Cl)c(N)c(NCC2(CO)CC(CCc3ccccc3)C2)n1 (stereo unspecified)	-1.2	-3.3	/	4.9	-0.2	6.6
CC1CCN(S(=O)(=O)c2cccc(C(=O)NCc3ccco3)c2)CC1	-8.4	12.8	2.8	24.5*	6.2	3.1
Cc1ccc(SCC(=O)NNC(=O)c2cncc(Br)c2)cc1	-4.3	-1.7	1.7	28.9*	-3.8	10.0
NC1=NC(=O)C(=Cc2ccccc2)S1	7.7	-0.3	/	0.3	-6.5	13.2
CCCCN1C(=O)C(=O)N(CC(=O)Nc2cc(Cl)ccc2OC)C1=O	2.6	-15.1	3.0	-4.9	0.7	-0.8
CCC(=O)N(Cc1c(C)nn(-c2ccccc2)c1Cl)c1ccc(Cl)cc1	-19.7	8.8	7.5	24.4*	-8.9	8.9
Cc1cc(=O)oc2cc(OCc3ccccc3)ccc12	5.3	-0.8	4.7	6.2	-0.6	4.5
COc1ccc2ccc3c(c2c1)N=C[C@]1(O3)N(C)c2ccccc2C1(C)C	-11.6	1.8	32.7*	-2.2	5.0	1.7
CCc1nc2c(OCC3CCCCC3)cccn2c1N(C)C(=O)c1ccccc1F	0.9	-14.2	/	/	/	/
CS(=O)(=O)N(CC(=O)NCCSc1ccc(Cl)cc1)c1ccc2c(c1)OCO2	-1.7	2.6	0.3	25.4*	7.9	1.6
N#C/C(=C(/O)COC(=O)Cc1c[nH]c2ccccc12)c1nc2ccccc2[nH]1	-21.0	-0.1	24.9*	4.0	9.1	3.7
CCOc1ccc(Cl)cc1-c1cc(C(=O)Nc2ccc(C(C)C)cc2)[nH]n1	-5.6	-1.9	/	/	/	/
Cn1ncc(Cl)c1C(=O)NNC(=O)Nc1cccc2ccccc12	-7.5	-0.9	/	2.4	6.5	0.4
COc1ccc(/C=N/NC(=O)c2ccccc2OC)cc1COc1ccccc1[N+](=O)[O-]	2.8	6.4	5.2	3.2	0.1	1.7
COc1cc(/C=C2/C(=N)N3N=C(CC(=O)N4CCOCC4)SC3=NC2=O)ccc1OC(C)c1ccccc1 (stereo unspecified)	-2.4	-1.8	9.2	27.9*	-0.2	-5.4
Cn1ncc2c(=S)[nH]c(=S)[nH]c21	2.4	-4.2	/	/	/	/
O=C(CN1C(=O)C2CCCCC2C1=O)OCC(=O)c1ccc(Cl)s1 (stereo unspecified)	11.2	-8.2	25.6*	3.1	40.5*	7.2
